OX1R antag-1: antagonists of human orexin 1 receptor (OX1R) | Orexin/Hypocretin receptor type 1 (Homo sapiens), O43613 | OX1R-expressing cells, FRET antagonist read-out | inhibition, % at 6.6 µM | 330,000 tested, 1.8% active | AID 485270, 2010; in the data active means inhibition mostly above about 38%, no sharp cut-off; inactive means mostly below about 40%;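 further: 0% = agonist challenge alone and 100% = reference antagonist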
CHO parental Ca: ATP-evoked calcium signal inhibitors, parental CHO, primary screen, counter-screen for OX1R antagonist project, cell-based, fluorescence, Fluo-8 calcium dye. parental CHO-K1, ATP-induced calcium, Fluo-8 fluorescence. inhibition, % at 5.6 µM. 330,000 tested, 0.63% active. AID 463079, 2010;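 active means inhibition above that plate's mean sample inhibition plus 3 SD, cut at about 26% in these data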;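 further: 0% = ATP-challenged DMSO wells and 100% = DMSO wells without ATP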
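material = parental CHO cells | also added = ATP as calcium-mobilizing challenge | dosing = single point at 5.6 µM | detection = intracellular calcium via Fluo-8 no-wash fluorescent dye | read-out = % inhibition | benchmarks = low control ATP plus DMSO, high control DMSO only | repeats = one well per compound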
GPR7 antagonist: GPR7 receptor antagonists, primary screen, cell-based, fluorescence, single concentration. inhibition, % at 4.4 µM. Neuropeptides B/W receptor type 1 (Homo sapiens), P48145. GPR7-expressing cells, fluorescence antagonist assay. 290,000 tested, 1.1% active; in the data active means inhibition above about 16%, passing the limit was not always enough;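 further: cells stimulated with the agonist NPW; 0% = agonist with vehicle and 100% = vehicle without agonist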
Target sequence (P48145 whole entry, looked up): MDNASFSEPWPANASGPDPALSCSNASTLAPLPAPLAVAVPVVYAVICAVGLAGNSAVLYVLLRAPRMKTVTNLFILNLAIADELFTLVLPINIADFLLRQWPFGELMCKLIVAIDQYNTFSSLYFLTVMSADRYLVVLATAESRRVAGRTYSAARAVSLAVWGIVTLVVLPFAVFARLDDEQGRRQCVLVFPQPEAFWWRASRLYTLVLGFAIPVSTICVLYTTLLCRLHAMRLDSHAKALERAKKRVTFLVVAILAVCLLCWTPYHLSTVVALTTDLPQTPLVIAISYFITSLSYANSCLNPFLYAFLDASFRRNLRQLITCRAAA
TAAR1 ag: human TAAR1 agonists, primary screen, Fluo-8 calcium fluorescence, CHO RD-HGA16 cells. Trace amine-associated receptor 1 (Homo sapiens), Q96RJ0. vehicle wells 0%, saturating PEA agonist 100%. activation, % at 3 µM. 360,000 tested, 0.99% active;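 active means activation above the mean activation of all test compounds in the run plus 3 SD, cut at about 38% in these data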
Target sequence (Q96RJ0 whole entry, looked up): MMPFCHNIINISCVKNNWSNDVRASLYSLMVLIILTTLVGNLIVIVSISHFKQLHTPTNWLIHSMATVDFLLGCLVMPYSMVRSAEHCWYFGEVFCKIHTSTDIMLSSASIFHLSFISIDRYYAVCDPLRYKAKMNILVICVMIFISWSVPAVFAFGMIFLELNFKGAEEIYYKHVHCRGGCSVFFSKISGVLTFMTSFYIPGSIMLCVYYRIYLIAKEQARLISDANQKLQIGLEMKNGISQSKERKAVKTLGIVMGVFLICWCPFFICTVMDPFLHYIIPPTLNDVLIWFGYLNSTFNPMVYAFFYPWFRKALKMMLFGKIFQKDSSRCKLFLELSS
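Assay system – CHO-derived RD-HGA16 cells with stable Gα16 and human TAAR1 · Compound dosing – one-point dosing at 3 µM (nominal) · Incubation – 17-24 h seeding, 75 min 37 °C dye, 30 min RT · Measured by – kinetic Fluo-8 calcium fluorescence · Control set – DMSO vehicle as 0%, PEA at EC100 as 100% · Repeats – single well for each compound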
TAAR1 antagonist: human TAAR1 antagonists, primary screen, Fluo-8 calcium fluorescence, CHO RD-HGA16 cells. Trace amine-associated receptor 1 (Homo sapiens), Q96RJ0. antagonist. inhibition, % at 3 µM. 360,000 tested, 1.5% active. AID 624466, 2012;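 active means inhibition above a per-plate cutoff, the mean inhibition of test compounds on that plate plus 3 SD, cut at about 49% in these data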;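 further: 0% = DMSO plus EC80 beta-PEA response and 100% = DMSO alone without agonist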
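System: RD-HGA16 CHO cells with stable hTAAR1 and Gα16 | Probe or stimulus: EC80 β-phenethylamine stimulus | Dosing: 3 µM, single point | Times: Dye loading 75 min at 37 °C, then 30 min room temperature | Measured by: Fluo-8 calcium-sensitive fluorescence | Read-out basis: % inhibition of agonist calcium response | Replicates: n of 1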
OX1R antag-2: OX1R (HCRTR1) antagonists, primary screen, fluorescence, CHO/OX1R cells, Fluo-8 calcium, orexin A | 330,000 tested, 0.43% active | inhibition, % at 5 µM | Orexin/Hypocretin receptor type 1 (Homo sapiens), O43613 | Fluo-8 calcium fluorescence;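 active means inhibition above its plate's threshold, mean inhibition of all tested compounds on the plate plus 3 SD, cut at about 37% in these data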;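 further: 0% = orexin A challenge wells and 100% = SB-334867-A antagonist wells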
TAAR1 ag conf: human TAAR1 agonists, retest of hits, confirmation, Fluo-8 calcium fluorescence, CHO RD-HGA16 cells. shares compounds with TAAR1 ag. scaled: DMSO 0%, maximal phenethylamine 100%. activation, % at 3 µM. 2,400 tested, 82% active. AID 651783, 2012;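 active means activation above a cutoff set at the run's mean compound activation plus 3 SD, cut at about 39% in these data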
Ga16 ag counter: nonselective calcium mobilization agonists, CHO-Ga16 cells, counter-screen for hTAAR1 agonist project, cell-based, fluorescence, CHO-Ga16 parental line | 2,400 tested, 50% active | activation, % at 3 µM | AID 651787, 2012 | Fluo-8 calcium fluorescence; normalized to maximal ATP response, DMSO zero | shares compounds with TAAR1 ag;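 active means activation above the run cutoff, the mean activation over all tested wells plus 3 SD, cut at about 12% in these data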;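 further: 0% = DMSO wells and 100% = maximal ATP response on the peak over basal ratio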
TAAR1 desens: TAAR1 desensitization by agonist hits, confirmation, counter-screen for TAAR1 agonist project, cell-based, fluorescence, tachyphylaxis | shares compounds with TAAR1 ag | CHO RD-HGA16 hTAAR1, Fluo-8 calcium, beta-PEA response inhibition | inhibition, % at 3 µM | 2,400 tested, 46% active | AID 651951, 2012;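 active means inhibition above the run cutoff, the mean inhibition of all test compounds plus 3 SD, cut at about 49% in these data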;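 further: beta-PEA stimulus applied at its EC80; loss of beta-PEA calcium signal after compound pretreatment read as receptor desensitization; 0% = DMSO with beta-PEA at EC80 and 100% = DMSO alone without agonist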
Ga16 antag count: inhibition of ATP-evoked calcium response in CHO-Ga16 cells, counter-screen for TAAR1 agonist project, cell-based, fluorescence; shares compounds with TAAR1 ag; CHO-Ga16 ATP-induced calcium, Fluo-8 fluorescence; inhibition, % at 3 µM; 2,400 tested, 39% active;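 active means inhibition above the plate's mean compound inhibition plus 3 SD, computed per plate, cut at about 22% in these data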;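 further: 0% = EC80 ATP with DMSO and 100% = DMSO wells without ATP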
The depositor's hits bear a star; . = no result shown. Hits are enriched below; roughly 4.6% of the tested compounds scored in any of these assays.

SMILES	OX1R antag-1	CHO parental Ca	GPR7 antagonist	TAAR1 ag	TAAR1 antagonist	OX1R antag-2	TAAR1 ag conf	Ga16 ag counter	TAAR1 desens	Ga16 antag count
COc1ccc(NC(=O)C(=O)NCC(c2ccco2)N2CCc3ccccc3C2)cc1OC (stereo not given)	14.8	-21.5	.	56.0*	-10.3	-39.9	47.9*	2.4	15.9	11.6
Cc1ccc(-c2cc(C(F)F)n3ncc(C(=O)N4CCN5CCCC5C4)c3n2)cc1 (stereo not given)	28.3	-27.9	-14.6	-2.1	-5.9	-31.6	.	.	.	.
CN1CCN(C(c2ccc(C(F)(F)F)cc2)c2ccc3cccnc3c2O)CC1 (stereo not given)	10.9	-0.8	-10.5	101.8*	10.3	-6.8	128.7*	94.3*	63.0*	19.3
O=C(NN1C(=O)C2C(c3ccccc3)C=CC(c3ccccc3)C2C1=O)c1ccncc1 (stereo not given)	11.1	-4.2	-2.7	46.6*	24.4	9.3	18.1	16.0*	17.3	8.8
COc1ccc(N2CCN(C(=O)CSc3ccc(C)cc3)CC2)cc1	14.2	-2.3	1.4	4.3	5.3	-10.9	.	.	.	.
CC(=O)Nc1ccc(N(C)C)cc1[N+](=O)[O-]	44.7	-8.4	-3.5	6.0	-16.1	-19.1	.	.	.	.
Cc1c(Cl)c([N+](=O)[O-])nn1Cc1ccc(C(=O)N/N=C\c2ccccn2)o1	18.1	19.7	-9.3	6.9	-18.5	-19.6	.	.	.	.
COc1ccc(CCN2CCC(Nc3nc4ccccc4n3Cc3ccc(F)cc3)CC2)cc1	-1.4	7.3	15.6	59.5*	30.4	5.2	53.6*	19.6*	22.8	15.9
O=C1NCCOC(=O)[C@H](Cc2ccc(F)cc2)CC/C=C/C[C@H]1CC(=O)N(CCO)Cc1ccccc1	7.6	-20.1	.	1.1	12.8	-28.5	.	.	.	.
C[C@@H]1CN([C@H](C)CO)S(=O)(=O)c2ccc(Br)cc2O[C@@H]1CN(C)Cc1ccc(-c2ccccc2)cc1	.	.	.	0.5	-28.2	.	.	.	.	.
COc1cc(CC(=O)N(C)CC(=O)Nc2ccc(Cl)c(C(F)(F)F)c2)cc(OC)c1OC	40.3	-18.8	-2.5	3.8	18.7	-19.7	.	.	.	.
O=[N+]([O-])c1ccc(CSc2ccc(S(=O)(=O)N3CCCCCC3)cn2)cc1	.	.	.	4.8	47.3	.	.	.	.	.
Clc1cccc(Cl)c1CSc1nnc(-c2ccncc2)s1	14.4	0.2	-1.1	117.0*	78.5*	-7.1	128.2*	116.6*	99.6*	74.8*
Cc1ccc(/C=N\Nc2cn[nH]c(=O)c2Cl)cc1	5.5	-13.7	-11.0	40.8*	-2.3	-6.5	62.2*	0.0	24.0	9.0
Cc1cccc(C(=O)NNC(=S)NC(=O)c2ccccc2)c1	8.4	36.5*	.	169.3*	106.7*	62.3*	133.0*	105.0*	91.9*	74.9*
CC(=O)N1N=C(c2cccc(NS(C)(=O)=O)c2)CC1c1cccs1 (stereo not given)	9.9	-13.4	-10.6	2.8	0.1	-15.3	.	.	.	.
Nc1nonc1-n1nnc(C(=O)N/N=C/c2ccc(Br)cc2)c1-c1ccc2c(c1)OCO2	-1.5	-1.2	-0.1	154.3*	93.1*	-1.5	149.9*	112.2*	96.5*	81.2*
COC(=O)C1=C(C)N(Cc2cccc(C(F)(F)F)c2)C(=NCc2ccc3c(c2)OCO3)NC1c1cccc(C(F)(F)F)c1 (stereo not given)	.	.	.	39.5*	33.9	.	36.0	13.3*	25.4	32.8*
COc1ccccc1NC(=O)N1CCN(c2cccc(C(F)(F)F)c2)CC1	12.8	-14.5	-7.1	9.7	8.0	-16.7	.	.	.	.
Cc1cc([N+](=O)[O-])nn1Cc1ccc(C(=O)N/N=C/c2ccc(N(C)C)cc2)cc1	16.4	-9.5	-4.6	9.7	-0.6	-15.6	.	.	.	.
FC(F)Oc1ccccc1NC(=S)NCCc1ccccc1	4.1	-18.3	.	51.0*	-14.1	-19.6	77.4*	5.4	35.2	5.2
COc1ccc(C(C)=O)cc1COC(=O)C1CC(=O)N(Cc2ccccc2)C1 (stereo not given)	4.8	-8.3	-1.9	3.9	-39.7	-13.8	.	.	.	.
COc1ccccc1CCNC(=O)C(=O)NCC1OCCN1S(=O)(=O)c1ccc([N+](=O)[O-])cc1 (stereo not given)	26.7	-11.9	0.4	45.9*	-21.4	-25.0	72.5*	3.0	13.0	6.5
Cc1nnc2n1N=CC=C(C(C)(C)C)S2	14.1	-0.2	5.9	-0.3	15.4	1.3	.	.	.	.
CC(=NCCc1ccccc1)C1=C(O)CCC1=O	5.2	-9.0	-1.9	105.3*	74.4*	-13.7	98.3*	1.0	73.4*	7.8
COc1ccc(S(=O)(=O)N(C)C)cc1NC(=O)C1CCN(c2ncnc3sc(C)c(C)c23)CC1	.	.	.	11.1	21.6	.	.	.	.	.
COC(=O)C1=C(C)N(Cc2cccc(C(F)(F)F)c2)C(=NCc2ccc3c(c2)OCO3)NC1c1ccc(F)cc1 (stereo not given)	.	.	.	47.5*	49.7*	.	35.4	15.2*	44.4	35.9*
CC(C)C(=O)Nc1ccc(C(=O)NNC(=S)NC(=O)c2cccs2)cc1	13.9	-7.8	-9.3	-1.0	6.2	-6.5	.	.	.	.
CCOc1ccccc1C(=O)OCC(=O)NCC1CCCCC1	14.6	-9.2	.	3.8	-8.3	-33.2	.	.	.	.
OC(COC(c1ccc(Cl)cc1)c1ccc(Cl)cc1)CN1CCc2ccccc2C1 (stereo not given)	-6.1	-19.7	-11.2	81.7*	24.8	-41.2	80.9*	2.6	49.3*	13.1

Compound activity as filed in PubChem.
